From ChEMBL document CHEMBL1124650, “Structure-activity relationships among methoctramine-related polymethylene tetraamines. Chain-length and substituent effects on M-2 muscarinic receptor blocking activity” (J Med Chem, 1989) come the findings set out here.

Details in all cases: read-out: pA2 (converted)
The target in assay [1] is Muscarinic acetylcholine receptor M2 (Cavia porcellus). Nature of the assay: Antagonist potency against muscarinic receptors was assed by antagonism of carbachol induced inhibition of electrically stimulated guinea pig atria.
The target in assay [2] is T1, Muscarinic acetylcholine receptor M3 (Cavia porcellus, UniProt Q8VH26). Nature of the assay: (§1) Antagonist potency against carbachol induced contractions of isolated guinea pig ileum Muscarinic acetylcholine receptor. Type of assay: functional, tissue-based.
The target in assay [3] is Muscarinic acetylcholine receptor M2 (Cavia porcellus). Briefly: Antagonist potency against carbachol induced inhibition of electrically stimulated guinea pig atria Muscarinic acetylcholine receptor.
The target in assay [4] is T1, Muscarinic acetylcholine receptor M3. Described as §1. Type of assay: functional, tissue-based. Put shortly: (§2)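 Mounted in PSS at 37 °C with isotonic recording and 30 min equilibration. Carbachol curves (0.01-10 μM) were run at 30-min intervals, the second serving as control. A repeat curve followed 30 min antagonist incubation. pA2 came from Schild plots constrained to slope -1.0, using three antagonist concentrations each tested ≥5 times.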
The source holds these as a separate data set.

Assay [5] addresses Muscarinic acetylcholine receptor M2 (Cavia porcellus). Briefly: Antagonist potency against carbachol induced inhibition of electrically stimulated guinea pig atria Muscarinic acetylcholine receptor. The source holds these as a separate data set.
Assay [6] shares this target. The assay is described as above. This is another data set of the same source.
For assay [7], the target named is T1, Muscarinic acetylcholine receptor M3. Nature of the assay: Antagonist potency against carbachol induced contractions of isolated guinea pig ileum Muscarinic acetylcholine receptor; Inactive up to 10 uM. Type of assay: functional, tissue-based. Put shortly:
as §2

Each structure is given as a SMILES string. Where only a bound is given, the exact number is not on record here.

T1 sequence (Q8VH26 whole entry): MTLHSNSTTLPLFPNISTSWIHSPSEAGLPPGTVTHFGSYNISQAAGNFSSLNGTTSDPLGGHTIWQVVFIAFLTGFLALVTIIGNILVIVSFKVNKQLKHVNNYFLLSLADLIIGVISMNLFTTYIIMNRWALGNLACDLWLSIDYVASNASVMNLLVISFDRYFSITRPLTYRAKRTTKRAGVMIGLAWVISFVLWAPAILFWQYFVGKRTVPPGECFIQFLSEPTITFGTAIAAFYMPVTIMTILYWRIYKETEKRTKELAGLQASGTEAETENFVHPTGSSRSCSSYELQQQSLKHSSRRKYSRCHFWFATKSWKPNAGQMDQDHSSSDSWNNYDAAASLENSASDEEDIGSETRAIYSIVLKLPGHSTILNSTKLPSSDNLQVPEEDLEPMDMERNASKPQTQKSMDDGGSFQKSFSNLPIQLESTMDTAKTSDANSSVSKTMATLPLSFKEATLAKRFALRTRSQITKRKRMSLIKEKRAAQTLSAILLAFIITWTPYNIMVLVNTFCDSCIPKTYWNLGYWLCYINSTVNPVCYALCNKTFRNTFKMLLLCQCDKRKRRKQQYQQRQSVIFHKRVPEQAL

Take `COc1ccccc1CNCCCCCCN(C)CCCCCCCCN(C)CCCCCCNCc1ccccc1OC`: the Kb in assay [1] is 10.2 nM; in assay [2] it was 417 nM. `Clc1ccccc1CNCCCCCCNCCCCCCCCNCCCCCCNCc1ccccc1Cl`: the values for the Kb in assay [3] and in assay [4] were 66.1 nM and 2820 nM, respectively. In the case of `c1coc(CNCCCCCCNCCCCCCCCNCCCCCCNCc2ccco2)c1`, the Kb in assay [5] was 9.12 nM; in assay [4] it was 851 nM. For `c1ccc(CNCCCCCCNCCCCCCCCNCCCCCCNCc2ccccc2)cc1`, the Kb in assay [3] was 83.2 nM; in assay [4], 2190 nM. On the same counts, the results for `Fc1ccc(CNCCCCCCNCCCCCCCCNCCCCCCNCc2ccc(F)cc2)cc1` are 129 nM and 2400 nM. In the case of `O=[N+]([O-])c1ccc(CNCCCCCCNCCCCCCCCNCCCCCCNCc2ccc([N+](=O)[O-])cc2)cc1`, the values for the Kb in assay [3] and in assay [4] were 95.5 nM and 1320 nM, respectively. As for `COc1ccccc1CNCCCCCCNCCCCCCCCCCCCCCNCCCCCCNCc1ccccc1OC`, the Kb in assay [4] is 1410 nM. As to `COc1ccccc1CNCCCCCCNCCCCCCCCCCCNCCCCCCNCc1ccccc1OC`, the Kb in assay [3] is 37.2 nM; in assay [4], 2290 nM. As to `COc1ccccc1CN(C)CCCCCCNCCCCCCCCNCCCCCCN(C)Cc1ccccc1OC`, the results for the Kb in assay [1] and in assay [2] were 166 nM and above 10000 nM, respectively. `Cc1ccc(CNCCCCCCNCCCCCCCCNCCCCCCNCc2ccc(C)cc2)cc1`: the values for the Kb in assay [3] and in assay [4] were 166 nM and 2340 nM, respectively. In the case of `Clc1cccc(CNCCCCCCNCCCCCCCCNCCCCCCNCc2cccc(Cl)c2)c1`, the Kb in assay [4] was 2290 nM; in assay [6], 186 nM. Turning to `Cc1ccccc1CNCCCCCCNCCCCCCCCNCCCCCCNCc1ccccc1C`, the results for the Kb in assay [3] and in assay [4] were 58.9 nM and 2000 nM, respectively. In the case of `COc1ccccc1CNCCCCCNCCCCCCCCNCCCCCNCc1ccccc1OC`, the figures for the Kb in assay [3] and in assay [4] were 162 nM and 2450 nM, respectively. As to `COc1ccccc1CNCCCCCCNCCCCCCCCCCCCCNCCCCCCNCc1ccccc1OC`, the Kb in assay [3] is 95.5 nM; in assay [4] it was 1230 nM. Turning to `CSc1ccccc1CNCCCCCCNCCCCCCCCNCCCCCCNCc1ccccc1SC`, the Kb in assay [3] is 26.9 nM; in assay [4], 589 nM. Take `c1cncc(CNCCCCCCNCCCCCCCCNCCCCCCNCc2cccnc2)c1`: the Kb in assay [1] is 288 nM; in assay [2] it was 4900 nM.

With `c1ccc(CNCCCCCCNCCCCCCCCNCCCCCCNCc2ccccn2)nc1`, the Kb was 53.7 nM in assay [1] and 3310 nM in assay [2]. As to `Clc1ccc(CNCCCCCCNCCCCCCCCNCCCCCCNCc2ccc(Cl)cc2)cc1`, the Kb in assay [3] is 178 nM; in assay [4] it was 2340 nM. Take `COc1ccc(CNCCCCCCNCCCCCCCCNCCCCCCNCc2ccc(OC)cc2)cc1`: the Kb in assay [3] is 141 nM; in assay [4] it was 2750 nM. As for `Cc1ccc(CNCCCCCCNCCCCCCCCNCCCCCCNCc2ccc(C)o2)o1`, the Kb in assay [1] was 8.91 nM; in assay [2], 708 nM. For `COc1ccccc1CN(C)CCCCCCN(C)CCCCCCCCN(C)CCCCCCN(C)Cc1ccccc1OC`, the Kb is above 10000 nM in assay [7] and 162 nM in assay [1].

`COc1ccccc1CNCCCCCCCNCCCCCCCCNCCCCCCCNCc1ccccc1OC`: the figures for the Kb in assay [3] and in assay [4] were 27.5 nM and 646 nM, respectively. For the compound `COc1cccc(CNCCCCCCNCCCCCCCCNCCCCCCNCc2cccc(OC)c2)c1`, the Kb in assay [3] is 151 nM; in assay [4], 3890 nM. With `COc1ccccc1CNCCCCCCNCCCCCCCCNCCCCCCNCc1ccccc1OC` [METHOCTRAMINE], the Kb in assay [4] is 832 nM.
